Blank lines part the entries; values can stand above or below the compound they belong to.
Assays:
[1] = system: Mus musculus; assay: Compound was tested for anticonvulsant activity in maximal electroshock seizure(MES) test after 30 min upon intraperitoneal administration to mice at a dose of 114 mg/kg; Animals protected / Animals tested = 3/10; assay type: functional
In short: (§1)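 Male OF1 mice (15-25 g), free access to water only during testing. Compound given ip and maximal electroshock applied at 30 min or 3 h. Typically 8-10 mice per compound, dose and time point. Screening at initial 0.4 mmol/kg, scored as protected/tested.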

[2] = system: Mus musculus; assay: Compound was tested for anticonvulsant activity in maximal electroshock seizure(MES) test after 3 hours upon intraperitoneal administration to mice at a dose of 114 mg/kg; Animals protected / Animals tested = 4/8; assay type: functional; in short: as §1
[3] = Lipophilicity value was evaluated; assay type: physicochemical; details: RP-HPLC
In short: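 Lipophilicity by RP-HPLC on a C18 column at 1.0 mL/min. Mobile phases were 10-50% […] with 50-90% 0.01 M phosphate buffer pH 7.4. Triplicate runs per eluent. log k_o extrapolated from at least four eluent compositions. ClogP also calculated.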

[4] = system: Mus musculus; assay: Compound was tested for anticonvulsant activity in maximal electroshock seizure(MES) test after 3 hours upon intraperitoneal administration to mice; assay type: functional; details: ip; in short: as §1
[5] = system: Mus musculus; assay: Compound was tested for anticonvulsant activity in maximal electroshock seizure(MES) test after 30 min upon intraperitoneal administration to mice; assay type: functional; details: ip, 0.5 h; in short: as §1
[6] = system: Mus musculus; assay: The average latency on the onset of the seizures compared to the controls after 30 min in the strychnine test in mice at a dose of 209 mg/kg; assay type: functional
In short: (§2)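 Male NMRI mice (18-25 g). Compound in DMSO given ip at 2 mL/kg. Strychnine chlorhydrate in saline (1.2 mg/mL, 1 mL/kg) given sc 30 min or 3 h later, with 30 min observation. Seizure onset latency expressed as % of the mean control latency (mean ± SD, n = 8-10).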

[7] = system: Mus musculus; assay: The average latency on the onset of the seizures compared to the controls after 3 hr in the strychnine test in mice at a dose of 209 mg/kg; assay type: functional; in short: as §2
[8] = system: Mus musculus; assay: Compound was tested for anticonvulsant activity in maximal electroshock seizure(MES) test after 30 min upon intraperitoneal administration to mice at a dose of 84 mg/kg; Animals protected / Animals tested = 2/8; assay type: functional; in short: as §1
[9] = system: Mus musculus; assay: Percent of the tonic seizures after 30 min in the 3-mercaptopropionic acid test in mice at a dose of 209 mg/kg, ip; assay type: functional; details: route intraperitoneal
In short: (§3)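 Male NMRI mice (18-25 g). Compound in DMSO given ip at 2 mL/kg. 3-Mercaptopropionic acid 40 mg/kg ip in saline given 30 min or 3 h later. Tonic seizures recorded and expressed as % of animals.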

[10] = system: Mus musculus; assay: Percent of the tonic seizures after 30 min in the 3-mercaptopropionic acid test in mice at a dose of 418 mg/kg, ip; assay type: functional; details: route intraperitoneal; in short: as §3
[11] = system: Mus musculus; assay: Percent of the tonic seizures after 3h in the 3-mercaptopropionic acid test in mice at a dose of 209 mg/kg, ip; assay type: functional; details: route intraperitoneal; in short: as §3
[12] = system: Mus musculus; assay: Percent of the tonic seizures after 3h in the 3-mercaptopropionic acid test in mice at a dose of 418mg/kg, ip; assay type: functional; in short: as §3
[13] = system: Mus musculus; assay: The average latency on the onset of the seizures compared to the controls after 30 min in the strychnine test in mice at a dose of 220 mg/kg; assay type: functional; in short: as §2
[14] = system: Mus musculus; assay: The average latency on the onset of the seizures compared to the controls after 3h in the strychnine test in mice at a dose of 220 mg/kg; assay type: functional; in short: as §2
[15] = system: Mus musculus; assay: Compound was tested for anticonvulsant activity in maximal electroshock seizure(MES) test after 3 hours upon intraperitoneal administration to mice at a dose of 750 mg/kg; assay type: functional; details: ip; in short: as §1
[16] = system: Mus musculus; assay: Compound was tested for anticonvulsant activity in maximal electroshock seizure(MES) test after 30 min upon intraperitoneal administration to mice at a dose of 89 mg/kg; Animals protected / Animals tested = 2/8; assay type: functional; in short: as §1
[17] = system: Mus musculus; assay: Compound was tested for anticonvulsant activity in maximal electroshock seizure(MES) test after 3 hours upon intraperitoneal administration to mice at a dose of 106 mg/kg; Animals protected / Animals tested = 4/8; assay type: functional; in short: as §1
[18] = system: Mus musculus; assay: Compound was tested for anticonvulsant activity in maximal electroshock seizure(MES) test after 3 hours upon intraperitoneal administration to mice at a dose of 116 mg/kg; Animals protected / Animals tested = 3/8; assay type: functional; in short: as §1
[19] = system: Mus musculus; assay: Ratio of the animals protected to animals tested after 30 min. in the MES test after intraperitoneal administration to mice at a dose of 150 mg/kg; Animals protected / Animals tested = 2/10; assay type: functional; in short: as §1
[20] = system: Mus musculus; assay: Ratio of the animals protected to animals tested after 3h in the MES test after intraperitoneal administration to mice at a dose of 150 mg/kg; Animals protected / Animals tested = 3/8; assay type: functional; in short: as §1
[21] = system: Mus musculus; assay: Compound was tested for anticonvulsant activity in maximal electroshock seizure(MES) test after 3 hours upon intraperitoneal administration to mice at a dose of 120 mg/kg; Animals protected / Animals tested = 6/9; assay type: functional; in short: as §1
[22] = system: Mus musculus; assay: Compound was tested for anticonvulsant activity in maximal electroshock seizure(MES) test after 30 min upon intraperitoneal administration to mice at a dose of 120 mg/kg; Animals protected / Animals tested = 4/10; assay type: functional; in short: as §1
[23] = system: Mus musculus; assay: Ratio of the animals protected to animals tested after 30 min. in the MES test after intraperitoneal administration to mice at a dose of 150 mg/kg; Animals protected / Animals tested = 1/8; assay type: functional; in short: as §1
[24] = system: Mus musculus; assay: Ratio of the animals protected to animals tested after 3h in the MES test after intraperitoneal administration to mice at a dose of 150 mg/kg; Animals protected / Animals tested = 5/10; assay type: functional; in short: as §1
[25] = system: Mus musculus; assay: Compound was tested for anticonvulsant activity in maximal electroshock seizure(MES) test after 30 min upon intraperitoneal administration to mice at a dose of 120 mg/kg; Animals protected / Animals tested = 0/8; assay type: functional; in short: as §1
[26] = system: Mus musculus; assay: Compound was tested for anticonvulsant activity in maximal electroshock seizure(MES) test after 30 min upon intraperitoneal administration to mice at a dose of 89 mg/kg; Animals protected / Animals tested = 3/8; assay type: functional; in short: as §1
[27] = system: Mus musculus; assay: Compound was tested for anticonvulsant activity in maximal electroshock seizure(MES) test after 3 hours upon intraperitoneal administration to mice at a dose of 89 mg/kg; Animals protected / Animals tested = 4/10; assay type: functional; in short: as §1
[28] = system: Mus musculus; assay: Compound was tested for anticonvulsant activity in maximal electroshock seizure(MES) test after 30 min upon intraperitoneal administration to mice at a dose of 120 mg/kg; Animals protected / Animals tested = 1/8; assay type: functional; in short: as §1
[29] = system: Mus musculus; assay: The average latency on the onset of the seizures compared to the controls after 30 min in the strychnine test at a dose of 207 mg/kg; assay type: functional; in short: as §2
[30] = system: Mus musculus; assay: The average latency on the onset of the seizures compared to the controls after 3h in the strychnine test at a dose of 207 mg/kg; assay type: functional; in short: as §2
[31] = system: Mus musculus; assay: Compound was tested for anticonvulsant activity in maximal electroshock seizure(MES) test after 3 hours upon intraperitoneal administration to mice at a dose of 166 mg/kg; Animals protected / Animals tested = 6/9; assay type: functional; in short: as §1
[32] = system: Mus musculus; assay: Compound was tested for anticonvulsant activity in maximal electroshock seizure(MES) test after 30 min upon intraperitoneal administration to mice at a dose of 166 mg/kg; Animals protected / Animals tested = 3/9; assay type: functional; in short: as §1
[33] = system: Mus musculus; assay: Percent of the tonic seizures after 30 min in the 3-mercaptopropionic acid test at a dose of 207 mg/kg; assay type: functional; in short: as §3
[34] = system: Mus musculus; assay: Percent of the tonic seizures after 3h in the 3-mercaptopropionic acid test at a dose of 207 mg/kg; assay type: functional; in short: as §3
[35] = system: Mus musculus; assay: Compound was tested for anticonvulsant activity in maximal electroshock seizure(MES) test after 30 min upon intraperitoneal administration to mice at a dose of 58 mg/kg; Animals protected / Animals tested = 2/10; assay type: functional; in short: as §1
[36] = system: Mus musculus; assay: Compound was tested for anticonvulsant activity in maximal electroshock seizure(MES) test after 3 hr upon intraperitoneal administration to mice; assay type: functional; details: ip; in short: as §1
[37] = system: Mus musculus; assay: Compound was tested for anticonvulsant activity in maximal electroshock seizure(MES) test after 30 min upon intraperitoneal administration to mice at a dose of 750 mg/kg; assay type: functional; details: ip, 0.5 h; in short: as §1

Structure (SMILES): O=C(O)CNC(=O)OCc1ccccc1
- Average latency [6]: 150%
- Average latency [7]: 142%
- ED50 [4]: 56.5 mg/kg
- Protected/tested [8]: 2
- Tonic seizures [9]: 55%
- Tonic seizures [10]: 33%
- Tonic seizures [11]: 45%
- Tonic seizures [12]: 27%

Structure (SMILES): CCCCCCCCCCOC(=O)CNC(=O)OCc1ccccc1
- Protected/tested [23]: 1
- Protected/tested [24]: 5
- Log Ko [3]: > 5

Structure (SMILES): COC(=O)CNC(=O)CCc1ccccc1
- Protected/tested [26]: 3
- Protected/tested [27]: 4
- Log Ko [3]: 2.37

Structure (SMILES): O=C(O)CNC(=O)CCc1ccccc1 [HYDROCINNAMOYLGLYCINE]
- Average latency [29]: 99%
- Average latency [30]: 96%
- Protected/tested [31]: 6
- Protected/tested [32]: 3
- Tonic seizures [33]: 80%
- Tonic seizures [34]: 100%

Structure (SMILES): CCCCCNCC(N)=O [MILACEMIDE]
- ED50 [4]: 30.2 mg/kg
- Protected/tested [35]: 2

Structure (SMILES): O=C1NC(=O)C(c2ccccc2)(c2ccccc2)N1 [PHENYTOIN]
- ED50 [5]: 3.5 mg/kg
- ED50 [36]: 3 mg/kg

Structure (SMILES): CCCC(CCC)C(=O)O [VALPROIC ACID]
- ED50 [15]: 80.6 mg/kg
- ED50 [37]: 44.5 mg/kg

Structure (SMILES): CCCC(CCC)C(N)=O [VALPROMIDE]
- ED50 [15]: 11.4 mg/kg
- ED50 [37]: 14.9 mg/kg

Now from value to compound, other results behind:

- Log Ko [3]: 3.49
Structure (SMILES): O=C(CNC(=O)OCc1ccccc1)Nc1ccccc1
- Protected/tested [1]: 3
- Protected/tested [2]: 4

- Log Ko [3]: 2.65
Structure (SMILES): CC(C)NC(=O)CNC(=O)OCc1ccccc1
- ED50 [4]: 9.5 mg/kg
- ED50 [5]: 14 mg/kg

- Log Ko [3]: 2.64
Structure (SMILES): COC(=O)CNC(=O)OCc1ccccc1
- Average latency [13]: 154%
- Average latency [14]: 139%
- ED50 [15]: 16.5 mg/kg
- Protected/tested [16]: 2

- Log Ko [3]: 3.25
Structure (SMILES): CC(C)(C)NC(=O)CNC(=O)OCc1ccccc1
- ED50 [5]: 39.4 mg/kg
- Protected/tested [17]: 4

- Log Ko [3]: 3.7
Structure (SMILES): O=C(CNC(=O)OCc1ccccc1)NC1CCCCC1
- ED50 [5]: 33.4 mg/kg
- Protected/tested [18]: 3

- Log Ko [3]: > 5
Structure (SMILES): CCCCCCCCCCNC(=O)CNC(=O)OCc1ccccc1
- Protected/tested [19]: 2
- Protected/tested [20]: 3

- Log Ko [3]: 4.35
Structure (SMILES): O=C(CNC(=O)OCc1ccccc1)OCc1ccccc1
- Protected/tested [21]: 6
- Protected/tested [22]: 4

- Log Ko [3]: 3.99
Structure (SMILES): Cc1ccc(NC(=O)CNC(=O)OCc2ccccc2)cc1
- ED50 [4]: 27.4 mg/kg
- Protected/tested [25]: 0

- Log Ko [3]: 3.49
Structure (SMILES): Cc1ccccc1NC(=O)CNC(=O)OCc1ccccc1
- ED50 [4]: 74.3 mg/kg
- Protected/tested [28]: 1

- Log Ko [3]: 3.88
Structure (SMILES): O=C(CNC(=O)OCc1ccccc1)NCCc1ccccc1
- ED50 [4]: 16.6 mg/kg
- ED50 [5]: 8.1 mg/kg

- Log Ko [3]: 1.52
Structure (SMILES): NC(=O)CNC(=O)OCc1ccccc1
- ED50 [4]: 8.3 mg/kg
- ED50 [5]: 15.2 mg/kg

- Log Ko [3]: 2.03
Structure (SMILES): CNC(=O)CNC(=O)OCc1ccccc1
- ED50 [4]: 7.8 mg/kg
- ED50 [5]: 13.6 mg/kg
